{
  "source": "paper PMC8311649",
  "about": "(Journal of Medicinal Chemistry, 2021)",
  "key": {"Caco-2 cell monolayers": {"tested_on": "Caco-2 cell monolayers", "experiment": "Bidirectional permeability through Caco-2 monolayers", "format": "in vitro ADME, human", "settings": "for significant efflux: from ER and Papp (B-to-A); for absorption potential classification: from Papp (A-to-B)"}, "[1]": {"experiment": "Bidirectional permeability through Caco-2 monolayers", "format": "in vitro ADME, human", "settings": "human, Caco-2, pH 7.4, recovery (%), 5 µM, 120 minutes"}, "[2]": {"experiment": "Metabolic stability across all matrixes and species", "format": "in vitro ADME", "settings": "CD-1 (mouse), Sprague-Dawley (rat), beagle (dog), cynomolgus monkey, human, intestinal S9, liver S9 and plasma"}, "[3]": {"tested_on": "strains expressing class C and OXA-48 β-lactamases", "experiment": "Ceftibuten rescue against representative ceftibuten-resistant strains", "format": "cell-based, K. pneumoniae and E. coli", "settings": "ceftibuten fixed at 1 μg/mL", "in_short": "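Clinical isolates of E. coli and K. pneumoniae carrying the named β-lactamase classes were tested with ceftibuten held at 1 μg/mL. The value is the minimum concentration of the β-lactamase inhibitor that restores ceftibuten antibacterial activity.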"}, "[4]": {"experiment": "Oral bioavailability PK screening in rats", "format": "in vivo", "settings": "rat; oral gavage; dose not given", "in_short": "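Rats were dosed orally with the ester prodrug. F is percent absolute oral bioavailability, corrected for the molecular-weight difference between prodrug and parent.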"}, "SHV-5 (class A)": {"target": "SHV-5 (class A) (Klebsiella pneumoniae, UniProt P0A3M1)", "sequence (P0A3M1 22-286, species assumed)": "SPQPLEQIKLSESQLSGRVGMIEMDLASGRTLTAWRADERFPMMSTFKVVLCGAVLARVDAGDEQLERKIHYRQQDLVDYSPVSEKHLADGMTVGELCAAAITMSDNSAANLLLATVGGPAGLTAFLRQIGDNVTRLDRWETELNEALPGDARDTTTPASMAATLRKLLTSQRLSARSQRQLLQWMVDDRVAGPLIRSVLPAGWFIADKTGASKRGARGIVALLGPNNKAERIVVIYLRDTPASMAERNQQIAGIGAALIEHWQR", "experiment": "β-lactamase inhibition assay, SHV-5", "format": "biochemical"}, "[5]": {"tested_on": "E. coli expressing TEM-1 + CTX-M-15, CTX-M-15, or KPC-2 + SHV-12", "experiment": "Murine ascending UTI model", "design": "species or system C3H/HeJ mice", "settings": "mouse, in vivo"}, "[6]": {"experiment": "Metabolic stability, plasma", "format": "in vitro ADME", "settings": "human"}, "[7]": {"experiment": "Metabolite profiling in cryopreserved hepatocytes", "format": "in vitro ADME", "settings": "all species"}},
  "data": [
    {"smiles": "CCC(=O)N[C@H]1Cc2cccc(C(=O)O)c2OB1O", "note": "[compound 5, (R)-2-Hydroxy-3-propionamido-3,4-dihydro-2H-benzo[e][1,2]oxaborinine-8-carboxylic Acid]", "values": [
      {"measurement": "significant efflux", "setting": "Caco-2 cell monolayers", "result": "no"},
      {"measurement": "absorption potential classification", "setting": "Caco-2 cell monolayers", "result": "low (Papp (A-to-B) < 1.0 × 10^–6 cm/s: low)"},
      {"measurement": "recovery at 120 min, 5 µM", "setting": "[1]; A-to-B", "result": 103, "unit": "%"},
      {"measurement": "recovery at 120 min, 5 µM", "setting": "[1]; B-to-A", "result": 106, "unit": "%"},
      {"measurement": "half-life at 3 µM", "setting": "[2]", "result": "> 120", "unit": "min"}
    ]},
    {"smiles": "O=C(CCC(F)(F)F)N[C@H]1Cc2cccc(C(=O)O)c2OB1O", "note": "[compound 7, (R)-2-Hydroxy-3-(4,4,4-trifluorobutanamido)-3,4-dihydro-2H-benzo[e][1,2]oxaborinine-8-carboxylic Acid]", "values": [
      {"measurement": "activity rescuing ceftibuten (in words)", "setting": "[3]", "result": "reduced activity"}
    ]},
    {"smiles": "CCC(=O)N[C@H]1Cc2cccc(C(=O)OCOC(=O)C(C)(C)C)c2OB1O", "note": "[compound 20, (Pivaloyloxy)methyl (R)-2-Hydroxy-3-propionamido-3,4-dihydro-2H-benzo[e][1,2]oxaborinine-8-carboxylate]", "values": [
      {"measurement": "oral bioavailability (F) in rats", "setting": "[4]", "result": "highest oral bioavailability"}
    ]},
    {"smiles": "CC(F)(F)CCC(=O)N[C@H]1Cc2cccc(C(=O)O)c2OB1O", "note": "[compound 14, (R)-3-(4,4-Difluoropentanamido)-2-hydroxy-3,4-dihydro-2H-benzo[e][1,2]oxaborinine-8-carboxylic Acid]", "values": [
      {"measurement": "activity rescuing ceftibuten (in words)", "setting": "[3]", "result": "reduced activity"},
      {"measurement": "IC50", "setting": "SHV-5 (class A)", "result": 6, "unit": "nM"}
    ]},
    {"smiles": "Nc1nc(/C(=C/CC(=O)O)C(=O)N[C@@H]2C(=O)N3C(C(=O)O)=CCS[C@H]23)cs1", "note": "[CTB, ceftibuten]", "values": [
      {"measurement": "cfu reductions in the bladder", "setting": "[5]", "result": "≤ 2", "unit": "log10"},
      {"measurement": "cfu reductions in urine", "setting": "[5]", "result": "≤ 2", "unit": "log10"},
      {"measurement": "cfu reductions in the kidneys", "setting": "[5]; sc", "result": "minimal cfu reductions"}
    ]},
    {"smiles": "CCC(=O)N[C@H]1Cc2cccc(C(=O)OCOC(=O)C(CC)CC)c2OB1O", "note": "[compound 36, ((2-Ethylbutanoyl)oxy)methyl (R)-2-Hydroxy-3-propionamido-3,4-dihydro-2H-benzo[e][1,2]oxaborinine-8-carboxylate]", "values": [
      {"measurement": "oral bioavailability (F) in rats", "setting": "[4]", "result": "highest oral bioavailability"},
      {"measurement": "half-life at 3 µM", "setting": "[6]", "result": "~11", "unit": "min"},
      {"measurement": "significant efflux", "setting": "Caco-2 cell monolayers", "result": "yes (ER ≥ 2.0 and Papp (B-to-A) ≥ 1.0 × 10^–6 cm/s)"},
      {"measurement": "absorption potential classification", "setting": "Caco-2 cell monolayers", "result": "high (Papp (A-to-B) ≥ 1.0 × 10^–6 cm/s: high)"},
      {"measurement": "recovery at 120 min, 5 µM", "setting": "[1]; A-to-B", "result": 90, "unit": "%"},
      {"measurement": "recovery at 120 min, 5 µM", "setting": "[1]; B-to-A", "result": 98, "unit": "%"},
      {"measurement": "parent remaining after hepatocyte incubation", "setting": "[7]; 2 µM and 20 µM, 37 °C, 240 min", "result": "0–5%"},
      {"measurement": "metabolites detected after hepatocyte incubation", "setting": "[7]; metabolite identified as 5 (hydrolysis)", "result": "one metabolite"}
    ]},
    {"smiles": "C#CCCC(=O)N[C@H]1Cc2cccc(C(=O)O)c2OB1O", "note": "[compound 12, (R)-2-Hydroxy-3-(pent-4-ynamido)-3,4-dihydro-2H-benzo[e][1,2]oxaborinine-8-carboxylic Acid]", "values": [
      {"measurement": "activity rescuing ceftibuten (in words)", "setting": "[3]", "result": "reduced activity"}
    ]}
  ]
}
